Values after ≈ are worked out from the molar mass of the structure shown. Active and inactive are the calls of the source. No cut-off for these calls is given here.
Assays:
[1] = system: Verticillium dahliae; assay: Antiparasitic activity against Verticillium dahliae assessed as culture diameter at 0.001 mg/ml after 24 hr; assay type: functional
Procedure, shortened: (§1)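 V. dahliae: 3-mm plugs from 3-week cultures (20 °C, dark) were exposed for 24 h at 25 °C in wells of water with 2% DMSO and test compound. Plugs were then rinsed, blotted and plated on PDA with 250 mg/L ampicillin. Diameter was measured after 1 week at 20 °C, excluding non-growing plugs, and expressed as % of the water control. Eight wells per concentration.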

[2] = system: Globisporangium irregulare; assay: Antiparasitic activity against Pythium irregulare assessed as culture diameter at 0.075 mg/ml after 24 hr; assay type: functional
Procedure, shortened: (§2)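 P. irregulare: 3-mm agar plugs from 1-week cultures (20 °C, dark) were placed in wells with water plus test solution in DMSO (final 2% DMSO). Exposure was 24 h at 25 °C in the dark. Plugs were then rinsed, blotted and placed on PDA with 250 mg/L ampicillin. Colony diameter was measured after 48 h at 20 °C, excluding dead plugs, and expressed as % of the water control. EC50 was derived by regression. Eight wells per concentration.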

[3] = system: Globisporangium irregulare; assay: Antiparasitic activity against Pythium irregulare assessed as culture diameter at 0.05 mg/ml after 24 hr; assay type: functional; procedure, shortened: as §2
[4] = system: Verticillium dahliae; assay: Antiparasitic activity against Verticillium dahliae assessed as culture diameter at 0.08 mg/ml after 24 hr; assay type: functional; procedure, shortened: as §1
[5] = system: Verticillium dahliae; assay: Antiparasitic activity against Verticillium dahliae assessed as culture diameter at 0.005 mg/ml after 24 hr; assay type: functional; procedure, shortened: as §1
[6] = system: Verticillium dahliae; assay: Antiparasitic activity against Verticillium dahliae assessed as culture diameter at 0.01 mg/ml after 24 hr; assay type: functional; procedure, shortened: as §1
[7] = system: Globisporangium irregulare; assay: Antiparasitic activity against Pythium irregulare assessed as culture diameter at 0.2 mg/ml after 24 hr; assay type: functional; procedure, shortened: as §2
[8] = system: Globisporangium irregulare; assay: Antiparasitic activity against Pythium irregulare assessed as culture diameter at 0.025 mg/ml after 24 hr; assay type: functional; procedure, shortened: as §2
[9] = system: Verticillium dahliae; assay: Antiparasitic activity against Verticillium dahliae assessed as culture diameter at 0.03 mg/ml after 24 hr; assay type: functional; procedure, shortened: as §1
[10] = system: Meloidogyne hapla; assay: Antiparasitic activity against Meloidogyne hapla J2 assessed as larvicidal activity for 24 hr measured after replacement with water; assay type: functional, organism-based; conditions: J2, 24 h
Procedure, shortened: (§3)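 M. hapla J2 (tomato-cultured isolate) in 96-well plates, 40–60 J2 per well in water with test solution in DMSO (final DMSO 2% v/v). Incubated covered in the dark at 25 °C for 24 h, then mortality scored visually. Compounds were then removed and replaced with water, and mortality was rescored after another 24 h. EC50 was taken from dose-response regression. Eight wells per concentration; experiments were run at least twice.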

[11] = system: Verticillium dahliae; assay: Antiparasitic activity against Verticillium dahliae assessed as culture diameter after 24 hr; assay type: functional, organism-based; procedure, shortened: as §1
[12] = system: Verticillium dahliae; assay: Antiparasitic activity against Verticillium dahliae assessed as culture diameter at 0.2 mg/ml after 24 hr; assay type: functional; procedure, shortened: as §1
[13] = system: Meloidogyne hapla; assay: Antiparasitic activity against Meloidogyne hapla J2 assessed as larvicidal activity after 24 hr; assay type: functional, organism-based; conditions: J2, 24 h; procedure, shortened: as §3
[14] = system: Globisporangium irregulare; assay: Antiparasitic activity against Pythium irregulare assessed as culture diameter at 0.1 mg/ml after 24 hr; assay type: functional; procedure, shortened: as §2
[15] = system: Globisporangium irregulare; assay: Antiparasitic activity against Pythium irregulare assessed as culture morality after 24 hr; assay type: functional, organism-based
Procedure, shortened: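 P. irregulare plugs were exposed in wells to compounds in 2% DMSO for 24 h at 25 °C, then rinsed and plated on ampicillin-amended PDA. Plugs failing to grow were counted as dead, giving percentage mortality per treatment. EC50 was estimated from dose-response regression. Eight replicate wells per concentration; experiments were run at least twice.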

[16] = system: Verticillium dahliae; assay: Antiparasitic activity against Verticillium dahliae assessed as culture diameter at 0.05 mg/ml after 24 hr; assay type: functional; procedure, shortened: as §1
[17] = system: Verticillium dahliae; assay: Antiparasitic activity against Verticillium dahliae assessed as culture diameter at 0.02 mg/ml after 24 hr; assay type: functional; procedure, shortened: as §1
[18] = system: Verticillium dahliae; assay: Antiparasitic activity against Verticillium dahliae assessed as culture diameter at 0.1 mg/ml after 24 hr; assay type: functional; procedure, shortened: as §1
[19] = system: Globisporangium irregulare; assay: Antiparasitic activity against Pythium irregulare assessed as culture diameter at 0.15 mg/ml after 24 hr; assay type: functional; procedure, shortened: as §2
[20] = system: Globisporangium irregulare; assay: Antiparasitic activity against Pythium irregulare assessed as culture diameter at 0.5 mg/ml after 24 hr; assay type: functional; procedure, shortened: as §2
[21] = system: Globisporangium irregulare; assay: Antiparasitic activity against Pythium irregulare assessed as culture diameter at 0.75 mg/ml after 24 hr; assay type: functional; procedure, shortened: as §2
[22] = system: Globisporangium irregulare; assay: Antiparasitic activity against Pythium irregulare assessed as culture diameter after 24 hr; assay type: functional, organism-based; procedure, shortened: as §2
[23] = system: Globisporangium irregulare; assay: Antiparasitic activity against Pythium irregulare assessed as culture diameter at <= 0.3 mg/ml after 24 hr; assay type: functional, organism-based; procedure, shortened: as §2
[24] = system: Globisporangium irregulare; assay: Antiparasitic activity against Pythium irregulare assessed as culture diameter at 0.3 mg/ml after 24 hr; assay type: functional; procedure, shortened: as §2

COc1cccc(CN=C=S)c1 [3-METHOXYBENXYL ISOTHIOCYANATE]
mortality at 1 µg/mL [1]: 0% | mortality at 75 µg/mL [2]: 56% | mortality at 50 µg/mL [3]: 54% | mortality at 80 µg/mL [4]: 7% | mortality at 5 µg/mL [5]: 0% | mortality at 10 µg/mL [6]: 0% | mortality at 200 µg/mL [7]: 88% | mortality at 25 µg/mL [8]: 0% | mortality at 30 µg/mL [9]: 0% | EC50 [10]: 3 µg/mL (≈ 16.7 µM) | EC50 [11]: 100 µg/mL (≈ 558 µM) | mortality at 200 µg/mL [12]: 69% | EC50 [13]: 2 µg/mL (≈ 11.2 µM) | mortality at 100 µg/mL [14]: 63% | EC50 [15]: 50 µg/mL (≈ 279 µM) | mortality at 50 µg/mL [16]: 19% | mortality at 20 µg/mL [17]: 0% | mortality at 100 µg/mL [18]: 50% | mortality at 150 µg/mL [19]: 88%

COc1cccc(CC(N)=S)c1
mortality at 50 µg/mL [3]: 0% | mortality at 500 µg/mL [20]: 0% | mortality at 750 µg/mL [21]: 0% | EC50 [22]: 750 µg/mL (≈ 4140 µM) | Activity [23]: inactive | EC50 [10]: 584 µg/mL (≈ 3220 µM) | EC50 [13]: 245 µg/mL (≈ 1350 µM) | mortality at 300 µg/mL [24]: 0% | mortality at 150 µg/mL [19]: 0%
